Measurements from article PMC12257300 (RSC Advances, 2025).
*: point of attachment. Fmoc = O=C(OCC1c2ccccc2-c2ccccc21)*

Experiments:
[1] = soft Fmoc-WWRR-NH2 based hydrogels; cited from earlier work
[2] = Gelation by inverted tube test / minimum gelation concentration; type: physicochemical; details: 1 w/v% of sequence + 1 w/v% H-FQFQFK-NH2 in PBS
How it was run: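 Gels formed by adding PBS to the peptide acetate salt in a tube, then repeated vortexing (1 min) and sonication (5 min), and resting overnight at room temperature before assessment.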

[3] = Rheology, shear recovery experiment; type: physicochemical; details: 2 w/v% P4 biogel, shear strain 50%, 1 Hz, 25 °C
How it was run: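 Hydrogel (350 μL) loaded on a 25 mm plate and rested 5 min. G′ and G′′ were recorded for 60 s at 1 Hz and 1% strain, then strain was raised to 50% for 30 s. The cycle was repeated 4 times under a 1 N normal force at 25 °C, in threefold.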

| Substance | Gelation behavior of co-formulation with parent peptide (inverted tube test) [2] | other results |
| --- | --- | --- |
| Fmoc-WWRR-NH2 | – | Storage modulus G′ of reported hydrogel [1]: ~100 Pa |
| H-RRWWQFQFK-NH2 [P5, H-RRWWQFQFK-NH2] | self-supporting hydrogels | – |
| H-RWRWQFQFK-NH2 [P4, H-RWRWQFQFK-NH2] | – | tan δ at increased shear strain [3]: 0.6 |
| H-WRWRFQFQFK-NH2 [P2, H-WRWRFQFQFK-NH2] | self-supporting hydrogels | – |
